From ChEMBL document CHEMBL2029215, “Synthesis, reactive oxygen species generation and copper-mediated nuclease activity profiles of 2-aryl-3-amino-1,4-naphthoquinones” (Bioorg Med Chem Lett, 2012)
Calls of active or inactive are those of the source. The rule behind the calls is not given here.

Experiments:
[1] = Hydrogen peroxide release activity in potassium phosphate buffer at pH 7.4 after 60 mins by […] based colorimetric assay in presence of catalase; type: physicochemical; settings: pH 7.4, 1 h
How it was run: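 Compound incubated at pH 7.4 for 1 h. Reaction mixture then treated with catalase before the xylenol orange colorimetric read-out for H2O2.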

[2] = tested on: Nucleic Acid; assay: Induction of DNA damage in Escherichia coli pBR322 assessed as supercoiled DNA cleavage at 25 uM after 24 hrs by agarose gel electrophoresis in presence of Cu2+; type: nucleic-acid assay
How it was run: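 Compound with Cu(II) at 1:1, no added reducing agent. Mixture holds 100 ng form I pBR322 in 10 mM MOPS, pH 7.4, incubated 37 °C for 24 h. Supercoiled-to-nicked (form II) cleavage read on gel against a DNA-only lane.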

[3] = Hydrogen peroxide release activity in potassium phosphate buffer at pH 7.4 after 60 mins by […] based colorimetric assay; type: physicochemical; settings: pH 7.4, 1 h
How it was run: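 Compound incubated in pH 7.4 buffer for 1 h. H2O2 then estimated with a xylenol orange-based colorimetric method.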

[4] = tested on: Nucleic Acid; assay: Induction of DNA damage in Escherichia coli pBR322 assessed as supercoiled DNA cleavage at 25 uM after 24 hrs by agarose gel electrophoresis; type: nucleic-acid assay
How it was run: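 Compound at 25 µM without Cu(II) and with no added reducing agent, incubated with supercoiled pBR322 plasmid DNA. Damage assessed as cleavage of supercoiled form on gel.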

[5] = Superoxide release activity in potassium phosphate buffer at pH 7.4 and 25 uM after 30 mins by […]
How it was run: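 Compound incubated in pH 7.4 buffer. Superoxide detected by luminol-based chemiluminescence.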

[6] = Superoxide release activity in potassium phosphate buffer at pH 7.4 and 25 uM after 30 mins by […] in presence of superoxide dismutase
How it was run: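 Compound incubated in pH 7.4 buffer with superoxide dismutase present. Superoxide read by luminol-based chemiluminescence.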

[7] = tested on: Nucleic Acid; assay: Induction of DNA damage in Escherichia coli pBR322 assessed as supercoiled DNA cleavage at 10 uM after 24 hrs by agarose gel electrophoresis in presence of Cu2+; type: nucleic-acid assay
How it was run: (§1)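 Concentration course of 1–10 µM compound with an equimolar amount of Cu(II). Mixture holds 100 ng supercoiled pBR322 plasmid (form I) in 10 mM MOPS, pH 7.4, incubated 37 °C for 24 h. Cleavage to nicked form II read on gel against a DNA-only lane.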

[8] = tested on: Nucleic Acid; assay: Induction of DNA damage in Escherichia coli pBR322 assessed as supercoiled DNA cleavage at 1 uM after 24 hrs by agarose gel electrophoresis in presence of Cu2+; type: nucleic-acid assay; how it was run: as §1

Activity [3] | SMILES | Activity [2] | Activity [4] | further results
Active | O=C1C(c2ccc(F)cc2)=C(N2CCCC2)C(=O)c2ccccc21 | Active | inactive | Activity [1]: Active
< 2 µM | NC1=C(c2ccccc2)C(=O)c2ccccc2C1=O | – | – | –
< 2 µM | CN(C)CCNC1=C(c2ccccc2)C(=O)c2ccccc2C1=O | – | – | –
– | O=C1C(c2ccccc2)=C(N2CCCCC2)C(=O)c2ccccc21 | Active | inactive | –
< 2 µM | O=C1C(NCc2ccc(Cl)cc2)=C(c2ccccc2)C(=O)c2ccccc21 | – | – | –
< 2 µM | CCCCNC1=C(c2ccccc2)C(=O)c2ccccc2C1=O | – | – | –
< 2 µM | O=C1C(Nc2ccc([N+](=O)[O-])cc2)=C(c2ccccc2)C(=O)c2ccccc21 | – | – | –
< 2 µM | CCCNC1=C(c2ccccc2)C(=O)c2ccccc2C1=O | Active | inactive | –
< 2 µM | C=CCNC1=C(c2ccccc2)C(=O)c2ccccc2C1=O | – | – | –
< 2 µM | COc1ccc(CNC2=C(c3ccccc3)C(=O)c3ccccc3C2=O)cc1 | – | – | –
Active | COc1ccccc1C1=C(N2CCCC2)C(=O)c2ccccc2C1=O | Active | inactive | Activity [1]: Active
– | O=C1C(c2ccccc2)=C(N2CCCC2)C(=O)c2ccccc21 | Active | inactive | Activity [1]: Active; Activity [6]: Active; Activity [7]: Active; Activity [8]: Active; Activity [5]: Active
< 2 µM | O=C1C(NCc2ccccc2)=C(c2ccccc2)C(=O)c2ccccc21 | Active | inactive | –
< 2 µM | COc1ccc(NC2=C(c3ccccc3)C(=O)c3ccccc3C2=O)cc1 | – | – | –
Active | COc1ccc(C2=C(N3CCCC3)C(=O)c3ccccc3C2=O)cc1 | Active | inactive | Activity [1]: Active
Not Active | CN1CCCC1 [N-METHYL PYRROLIDINE (NMP)] | – | – | Activity [5]: inactive

SMILES | Activity [3] | Activity [2] | Activity [4] | further results
C1CCNC1 [PYRROLIDINE] | Not Active | – | – | Activity [5]: inactive
O=C1C(Nc2ccccc2)=C(c2ccccc2)C(=O)c2ccccc21 | < 2 µM | Active | inactive | –
